Laboratory results from the EternaBench riboswitch data.

Test system: MS2 coat protein
Assay: apparent Kd, MS2 coat protein; higher = weaker binding; RNA-MaP array; FMN 200 µM where present
Summary of the method: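 In 100 mM Tris-HCl pH 7.5, 80 mM KCl, 4 mM MgCl2, BSA, DTT, yeast tRNA and Tween-20, SNAP-549-labelled MS2 coat protein was titrated from 0.7 or 1.5 nM, doubling to 3 µM, over designs transcribed by stalled E. coli RNA polymerase on Illumina sequencing-chip clusters. This was done first without ligand, then with ligand held constant. After green signal was normalised to red-channel RNA signal and control-cluster median Fmax, the apparent Kd was taken as the median of filtered per-cluster binding-curve fits.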

[1] = designed as: OFF switch for flavin mononucleotide, no ligand
[2] = ligand present: flavin mononucleotide, designed as: OFF switch for flavin mononucleotide
[3] = designed as: ON switch for flavin mononucleotide, no ligand
[4] = ligand present: flavin mononucleotide, designed as: ON switch for flavin mononucleotide

## CUGAUGUUAGGAUAUCAGGUCGCGCGCGAAGGCGCGCAGCAUGAGAAGGAACAUGAGGAUCACCCAUGUGACGA
[1]
  apparent Kd: 22.4 nM
[2]
  apparent Kd: 60.5 nM

## CUGCCCAGUGUGAGGAUAUACAAAGGAAUUCCUUGGUAGAAGGCACAUGAGGAUCACCCAUGUGACUCGCGGUA
[1]
  apparent Kd: 20.6 nM
[2]
  apparent Kd: 52.7 nM

## CUGGUGUGAGGAUAUCAAAGACCUCGGGAUAGUACCGAGGAUGAGAAGGCACAUGAGGAUCACCCAUGUAACAA
[1]
  apparent Kd: 21.2 nM
[2]
  apparent Kd: 35.4 nM

## CUGGUGUGAGGAUAUCAAAGACCUCGGUAAAGAACCGAGGAUGAGAAGGCACAUGAGGAUCACCCAUGUAACAA
[1]
  apparent Kd: 23.3 nM
[2]
  apparent Kd: 32.9 nM

## CUGUAACAUGAGGAUCACCCAUGUCAGGAUAUCUAUCAUAGCAUCGAAAGAUGCGGGUAGAGAAGGGACUAUCC
[1]
  apparent Kd: 17 nM
[2]
  apparent Kd: 18.2 nM

## CUGUAAGAUGUAGGAUAUACAAUAAUAUUGUUAGUAGAAGGACAUGAGGAUCACCCAUGUAUAUAAAUUUUAAAUACUUUUGUG
[1]
  apparent Kd: 40.8 nM
[2]
  apparent Kd: 31.5 nM

## CUGUGUCCGCAGGAUAUGUUAUCCUGAAGGAUCACAGAAGGGCGGACAUGAGGAUCACCCAUGUGAGCCAAAGA
[1]
  apparent Kd: 16.2 nM
[2]
  apparent Kd: 17.3 nM

## CUUAGACAUGAGGAUCACCCAUGUGAGGAUAUGAUGCGAUCGUCGAAAGACGAUAGCAUCAGAAGGUACAAAUG
[1]
  apparent Kd: 86 nM
[2]
  apparent Kd: 67 nM

## CUUCUGUAAGGAUAUGUAAAUUGCUGGCCACACCAGCACCGGCAGAAGGUACAUGAGGAUCACCCAUGUGGGUU
[1]
  apparent Kd: 219 nM
[2]
  apparent Kd: 137 nM

## CUUGAUCUUGUCAGGAUAUACCUGCCUAGUUGGAGGUAGAAGGGACAUGAGGAUCACCCAUGUAGCCAACCGAC
[1]
  apparent Kd: 16.9 nM
[2]
  apparent Kd: 19.2 nM

## CUUGUGUUAGGAUAUGCGCCCUGAAGUGGAAGGGCCAGAGAGCAGAAGGGACAUGAGGAUCACCCAUGUGUGAC
[1]
  apparent Kd: 79.7 nM
[2]
  apparent Kd: 125 nM

## CUUUAGUAAGGAUAUCAGCUUAGGAGGUUGGUAAUGAGAGCUGAGAAGGUACAUGAGGAUCACCCAUGUUAGUU
[1]
  apparent Kd: 17.3 nM
[2]
  apparent Kd: 19.7 nM

## CUUUAGUGAGGAUAUCAGUAGUAAUACAAUAGUAUUAUUACUGAGAAGGCACAUGAGGAUCACCCAUGUUCCUC
[1]
  apparent Kd: 29.4 nM
[2]
  apparent Kd: 120 nM

## CUUUAGUGAGGAUAUCAGUAGUAGAACAAUAGUACUACUACUGAGAAGGCACAUGAGGAUCACCCAUGUUCCUC
[1]
  apparent Kd: 31 nM
[2]
  apparent Kd: 157 nM

## CUUUAGUGAGGAUAUUAGUAGUAAUACAAUAGUAUUACUACUGAGAAGGCACAUGAGGAUCACCCAUGUUCCUC
[1]
  apparent Kd: 27.8 nM
[2]
  apparent Kd: 292 nM

## CUUUCGUGAGGAUAUGUGGCUUCGAUCGUGAGAUCGAGGAAACAGAAGGCACAUGAGGAUCACCCAUGUUCCUC
[1]
  apparent Kd: 35.9 nM
[2]
  apparent Kd: 421 nM

## CUUUCGUGAGGAUAUGUGGCUUCGAUCGUGAGAUCGAGGCUACAGAAGGCACAUGAGGAUCACCCAUGUUCCUC
[1]
  apparent Kd: 38.8 nM
[2]
  apparent Kd: 487 nM

## CUUUUGGGAGGAUAUACAUGAGGAUCACCCAUGUGGUCGUGACCAAGUAAGCGCACUCGUAGAAGGCCCACGAC
[1]
  apparent Kd: 66.7 nM
[2]
  apparent Kd: 98 nM

## CUUUUGUCAGGAUAUGAGUAGUAGAACAAUAGUACUACUACUCAGAAGGGACAUGAGGAUCACCCAUGUUCCUC
[1]
  apparent Kd: 16.6 nM
[2]
  apparent Kd: 50.5 nM

## CUUUUGUGAGGAUAUCAGUAGUAAAAAAAUAAAAUUUCUACUGAGAAGGCACAUGAGGAUCACCCAUGUUCCUC
[1]
  apparent Kd: 34 nM
[2]
  apparent Kd: 184 nM

## CUUUUGUGAGGAUAUCAGUAGUAAAAAUAUAAAAUUACUACUGAGAAGGCACAUGAGGAUCACCCAUGUUCCUC
[1]
  apparent Kd: 39.7 nM
[2]
  apparent Kd: 244 nM

## CUUUUGUGAGGAUAUCAGUAGUAAAUAAAUAAAAUUACUUCUGAGAAGGCACAUGAGGAUCACCCAUGUUCCUC
[1]
  apparent Kd: 34.1 nM
[2]
  apparent Kd: 251 nM

## CUUUUGUGAGGAUAUCAGUAGUAAAUAAAUAAAAUUAUUACUGAGAAGGCACAUGAGGAUCACCCAUGUUCCUC
[1]
  apparent Kd: 40.1 nM
[2]
  apparent Kd: 192 nM

## CUUUUGUGAGGAUAUCAGUAGUAAAUAUAUAAAAUUACUACUGAGAAGGCACAUGAGGAUCACCCAUGUUCCUC
[1]
  apparent Kd: 38.1 nM
[2]
  apparent Kd: 274 nM

## CUUUUGUGAGGAUAUCAGUAGUAUAAAAUUAAAAUUACUACUGAGAAGGCACAUGAGGAUCACCCAUGUUCCUC
[1]
  apparent Kd: 35.2 nM
[2]
  apparent Kd: 201 nM

## CUUUUGUGAGGAUAUCAGUGGUAAUACAAUAGUAUUACUACUGAGAAGGCACAUGAGGAUCACCCAUGUUCCUC
[1]
  apparent Kd: 44.5 nM
[2]
  apparent Kd: 220 nM

## CUUUUGUGAGGAUAUUAGUAGUAAUACAAUAGUAUUACUACUGAGAAGGCACAUGAGGAUCACCCAUGUUCCUC
[1]
  apparent Kd: 38.2 nM
[2]
  apparent Kd: 147 nM

## GAAAACUGAGGAUAUACUUUGGGAAAAGAAAAGAUGAUGUUACAUGAGGAUCACCCAUGUAGAAGGCAGAAAAA
[1]
  apparent Kd: 25.9 nM
[2]
  apparent Kd: 36 nM

## GAAAAGUGAGGAUAUGGUAAUGUAAGUAUGUAGUAUGUAAUCCAGAAGGCACAUGAGGAUCACCCAUGUAAAAG
[1]
  apparent Kd: 23 nM
[2]
  apparent Kd: 25.2 nM

## GAAAGGGCAGGAUAUGCAUGUUGGCAAAAUUCUCAGCAAGAACAUGAGGAUCACCCAUGUAGAAGGGCCAACGG
[1]
  apparent Kd: 42.3 nM
[2]
  apparent Kd: 59.9 nM

## GAAGAAAAGGCAGGAUAUCAGAAACACAUGAUAAGGAGAUGCAACAUGAGGAUCACCCAUGUAAAUGAGAAGGGCCGCCCUUCC
[1]
  apparent Kd: 35.6 nM
[2]
  apparent Kd: 62.1 nM

## GAAGAUGGUGAGGAUAUCAUUAACCACAUCGGAUGAGAAGGUACCACAUGAGGAUCACCCAUGUACAUAUUACU
[1]
  apparent Kd: 22.4 nM
[2]
  apparent Kd: 22.9 nM

## GAAGCUAUCGGAGGAUAUUCAUAGCCGAAAGGCACAUGAGGAUCACCCAUGUGCGGAAACGCUUGGGAGAAGGCCGAUAGCUUC
[3]
  apparent Kd: 25.4 nM
[4]
  apparent Kd: 14.7 nM

## GAAGGAUGAGCGUAGGAUAUAGGAGGAGUGACAUGAGGAUCACCCAUGUGGUAGGAGGGAGGGUACUAGAAGGACGAGGAAGAGG
[3]
  apparent Kd: 63.5 nM
[4]
  apparent Kd: 52.2 nM

## GAAUAAUUGAUCCAAUAUAACAACAUGAGGAUCACCCAUGUGCAGGAUAUCGUAUUUAUUAUAUACGAGAAGGGCAAGAACUGU
[1]
  apparent Kd: 343 nM
[2]
  apparent Kd: 475 nM

## GAAUAAUUGAUCCAUUUUUAAAACAUGAGGAUCACCCAUGUGCAGGAUAUCGUGAGAGUUAAAUACGAGAAGGGCAAGAACUGU
[1]
  apparent Kd: 123 nM
[2]
  apparent Kd: 173 nM

## GAAUAAUUGAUCCAUUUUUAAAACAUGAGGAUCACCCAUGUGCAGGAUAUCGUGUGAGUUAAAUACGAGAAGGGCAAGAACUGU
[1]
  apparent Kd: 201 nM
[2]
  apparent Kd: 214 nM

## GAAUAUUCGUGGUACAUGAGGAUCACCCAUGUGUCUUUACAUGAGGAUAUGGAUUCUAAUUGGAUCCAGAAGGCAUGAAUAUUC
[3]
  apparent Kd: 75.5 nM
[4]
  apparent Kd: 31.2 nM

## GAAUAUUCGUUGAACAUGAGGAUCACCCAUGUAACUUGACAUGAGGAUAUGGAUUCUAAUUGGAUCCAGAAGGCAUGAAUAUUC
[3]
  apparent Kd: 75.3 nM
[4]
  apparent Kd: 26.9 nM

## GAAUAUUCGUUGAACAUGAGGAUCACCCAUGUAACUUGACAUGAGGAUAUGGAUUCUAAUUGGAUCCAGAAGGUAUGAAUAUUC
[4]
  apparent Kd: 91.8 nM

## GAAUGUUGAGGAUAUACAUGAGGAUCACCCAUGUGUUAGCAGAGUCUGCCCGUCUUCAGUAGAAGGCAACAUUC
[1]
  apparent Kd: 17.2 nM
[2]
  apparent Kd: 42.4 nM

## GAAUUUUUACAGAAGGUGUUUUACAUGAGGAUCACCCAUGUUUUAUUGUUUAAAUUUGUUAUUUACAAGGAUAUGUUCUAUUCU
[3]
  apparent Kd: 26.7 nM
[4]
  apparent Kd: 19.7 nM

## GACAGUGCUAAUAAAUAAGAUCUACAUGAGGAUCACCCAUGUAAGGAUAUCGUCAGGAAUACUGACGAGAAGGUACAUGCACUG
[1]
  apparent Kd: 15.4 nM
[2]
  apparent Kd: 26.2 nM

## GACAUACAUGAGGAUCACCCAUGUACAAACGUACAAGGAUAUGUGUGGAAACCGUACUAUACAGAAGGUGUUUGUC
[3]
  apparent Kd: 47.6 nM
[4]
  apparent Kd: 41.5 nM

## GACAUACAUGAGGAUCACCCAUGUUCAAACGAACAAGGAUAUGUGUGGAAACCAUACUAUACAGAAGGUGUCUGUC
[3]
  apparent Kd: 81.7 nM
[4]
  apparent Kd: 97.7 nM

## GACAUACAUGAGGAUCACCCAUGUUCAGACGAACAAGGAUAUGUGUGGAAACCAUACUAUACAGAAGGUGUCUGUC
[3]
  apparent Kd: 78.4 nM
[4]
  apparent Kd: 36 nM

## GACAUGAGGAUCACCCAUGUCCAACCAGAAGGCCAGAAAUCGAACCCGUGUAUCGGGUCCGAGAUGGAGGAUAUGGGCGCCGAA
[3]
  apparent Kd: 72.4 nM
[4]
  apparent Kd: 32.4 nM

## GACAUGAGGAUCACCCAUGUCCUUCCAGAAGGCUGGCGCGCGAAACCUAAAUCAGUUCCGCGCACAGAGGAUAUGGGCAGUUGG
[3]
  apparent Kd: 72.2 nM
[4]
  apparent Kd: 15.9 nM

## GACGCGCUCACAGGAUAUAGAUCCUCAGUGGCUCUAGAAGGGUGAACGUGCCCGAACGGGACAUGAGGAUCACCCAUGUAAUAA
[3]
  apparent Kd: 34.9 nM
[4]
  apparent Kd: 13.2 nM

## GACUCGAAUGUAGGAUAUGCUGAGGAUAACUCAGCAGAAGGACAUGAGGAUCACCCAUGUCAAUGAGUGAAUAAUAAACGAGUC
[1]
  apparent Kd: 29 nM
[2]
  apparent Kd: 245 nM

## GACUCGCGCACAGGAUAUCCACGUAGCGGACGUGGAGAAGGGUGACAUGAGGAUCACCCAUGUACGUGAGUCUAGAUCACUUCC
[3]
  apparent Kd: 40.2 nM
[4]
  apparent Kd: 22.8 nM

## GACUGACAUGAGGAUCACCCAUGUAUUCGAGCAUGAGGAUAUAUGACACGUCAUCGGCGGAUAGAAGGCAUGGUUG
[3]
  apparent Kd: 124 nM
[4]
  apparent Kd: 185 nM

## GACUGCCGAGGAUAUACAUGAGGAUCACCCAUGUGCUUCAGCAUUUAAUAAUGCAUGGGUAGAAGGCGGUAGUC
[1]
  apparent Kd: 42.8 nM
[2]
  apparent Kd: 74.6 nM

## GACUGUCUAGGAUAUGCGACGUUUUACAUGAGGAUCACCCAUGUUGUCUGCGUGUGUGUGGCAGAAGGAGACAAAC
[1]
  apparent Kd: 13 nM
[2]
  apparent Kd: 19.9 nM

## GACUUGGCUACAUGAGGAUCACCCAUGUUUGACUGGAUCAAUUAGGAUAUAGUGAUAUGCAACAAUUAGAAGGGAUGUUUACGG
[3]
  apparent Kd: 56.6 nM
[4]
  apparent Kd: 45.2 nM

## GAGAUCAUCACAGGAUAUGCAUUCCAUAAGUGGGCAGAAGGGUGAGAUUCAAGUGGACAUGAGGAUCACCCAUGUAUACUGCCU
[3]
  apparent Kd: 33.1 nM
[4]
  apparent Kd: 17.3 nM

## GAGAUGUCAGGAUAUGUGUAAAGAAUAAAACAAAUAACAACACAGAAGGGACAUGAGGAUCACCCAUGUUACUC
[1]
  apparent Kd: 24.9 nM
[2]
  apparent Kd: 54.6 nM
